Screens (PubChem BioAssay)
Shown are actives, neighbours in structure and some others; about 2.1% of the full set was active somewhere.
CCR6 antag = antagonists of human CCR6 receptor; hit rate 0.49% among 340,000; CHO-K1 CCR6 PathHunter beta-arrestin, luminescence, CCL20-stimulated; inhibition, % at 20 µM; P51684;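 active = compounds whose inhibition of the agonist-driven luminescence signal at 20 µM reaches about 50%, limit read from the data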;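 note: cells stimulated with CCL20 at 14 nM final; plate controls were DMSO with CCL20 for no effect and DMSO without agonist for full effect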
APJ ag = APJ receptor agonism; P35414; CHO-K1 APJ PathHunter beta-arrestin, luminescence; 0% DMSO wells, 100% apelin; activation, % at 20 µM; hit rate 0.11% among 330,000; AID 2520;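 active = activation more than six SD over the plate average, tested at 20 µM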;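 note: 0% = DMSO alone and 100% = apelin-13 at 10 nM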
Target sequence (P35414 whole entry, looked up): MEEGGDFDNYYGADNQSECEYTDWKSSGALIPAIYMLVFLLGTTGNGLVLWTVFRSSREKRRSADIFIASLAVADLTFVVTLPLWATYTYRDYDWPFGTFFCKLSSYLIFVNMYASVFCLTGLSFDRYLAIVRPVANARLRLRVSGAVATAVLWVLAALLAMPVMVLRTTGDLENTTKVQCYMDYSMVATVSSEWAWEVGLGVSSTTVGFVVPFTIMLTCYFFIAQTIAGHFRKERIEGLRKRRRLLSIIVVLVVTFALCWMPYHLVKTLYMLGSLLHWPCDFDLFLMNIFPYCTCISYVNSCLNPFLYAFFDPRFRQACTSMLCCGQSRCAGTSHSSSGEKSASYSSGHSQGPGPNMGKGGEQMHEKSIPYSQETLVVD
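Assay system – PathHunter CHO-K1 APJ (AGTRL-1) beta-arrestin reporter cells · Compound – one dose, 20 µM compound, 1% DMSO · Timing – compound 90 min 25 °C, reagent 1 h · Measured by – luminescence from split beta-galactosidase complementation, Galacton Star/Emerald II substrate · Measure – beta-arrestin recruitment to APJ as agonist activity, luminescent signal · Benchmarks – DMSO vs Apelin-13 10 nM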
m5-HT2A agonist = mouse HTR2A agonism via beta-arrestin recruitment | activation, % at 7.6 µM | P35363 | AID 624169 | CHO-K1 mHTR2A beta-arrestin complementation, luminescence; percent of 30 µM serotonin response | hit rate 0.66% among 360,000;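 active = activation above a run cutoff, the mean activation of all tested compounds plus 3 SD, cut at about 14% in these data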;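 note: 0% = plate median of compound wells and 100% = 30 µM serotonin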
CXCR6 inh = inhibitors of human CXCR6 receptor. CHO-K1 PathHunter CXCR6 beta-arrestin, luminescence. inhibition, % at 20 µM. hit rate 0.36% among 360,000; in the data active = inhibition above about 34%, passing the limit was not always enough;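 note: antagonist mode with CXCL16 agonist at 10 nM final; 0% = 10 nM CXCL16 with DMSO and 100% = unstimulated wells without agonist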
APJ antagonist = blocks the human apelin receptor APJ. CHO-K1 APJ beta-arrestin complementation, luminescence. inhibition, % at 20 µM. hit rate 0.32% among 330,000. P35414;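 active = inhibition above about 40% at 20 µM, limit read from the data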;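 note: cells challenged with 10 nM apelin-13 agonist together with compound; plate controls were apelin-13 plus DMSO wells for no effect and DMSO wells lacking apelin-13 for full effect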
EBI2 block = EBI2 (human) antagonism; inhibition, % at 5 µM; hit rate 0.81% among 360,000; EBI2 beta-arrestin recruitment, luminescence, 7a,25-OHC stimulated; P32249; in the data active = inhibition above about 38%;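 note: enzyme fragment complementation signal reports receptor beta-arrestin coupling in cells; 0% = agonist plus DMSO wells and 100% = wells without agonist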
EBI2 conf = EBI2 (human) antagonism, single concentration confirmation | EBI2 beta-arrestin luminescence, 7a,25-OHC antagonism | hit rate 29% among 2,400 | inhibition, % at 5 µM | shares compounds with EBI2 block;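 active = inhibition of at least 50%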
EBI2 ag = EBI2 agonism counter-screen; shares compounds with EBI2 block; EBI2-expressing cells, agonist mode, luminescence, 60 min; 0% vehicle, 100% 7α,25-dihydroxycholesterol control; activation, % at 5 µM; 2,400 tested, under 10 active; AID 652000;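 active = activation of at least 50%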
bGal cs = inhibits E. coli beta-galactosidase, counter-screen for EBI2 antagonists; purified beta-galactosidase, luminescent Galacton Star, 15 min; shares compounds with EBI2 block; inhibition, % at 5 µM; hit rate 1% among 2,400;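 active = replicate-average signal at least 3 plate SD below neutral wells, shown as high inhibition, flagging enzyme-inhibiting false positives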;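 note: 0% = DMSO wells with enzyme and 100% = wells lacking enzyme; higher means stronger loss of beta-gal luminescence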
The depositor's hits bear a star.

How did CC1CC2(CCCCC2)N2C(=O)C(=O)c3cccc1c32 (centres undefined) do in these assays?
CCR6 antag: -2.1; APJ ag: -2.5; m5-HT2A agonist: -3.7; CXCR6 inh: 9.8; APJ antagonist: 28.5; EBI2 block: -5.3

How did COc1ccccc1-c1cnc2c(Nc3cccc(OC(F)(F)C(F)F)c3)nccn12 do in these assays?
m5-HT2A agonist: 1.1; CXCR6 inh: 0.5; EBI2 block: 67.6*; EBI2 conf: 41.1; EBI2 ag: -0.6; bGal cs: -12.3

What do the screens show for `CCC(CC)C(=O)Nc1cc(C(=O)OC)ccc1C(=O)OC`?
CCR6 antag: -9.8; APJ ag: 4.5; m5-HT2A agonist: 0.8; CXCR6 inh: 3.5; APJ antagonist: 8.7; EBI2 block: 2.1

How did COc1nc(Nc2cccc(C)c2)nc(N2CCCCC2)n1 do in these assays?
CCR6 antag: 11.9; APJ ag: -3.6; m5-HT2A agonist: 4.8; CXCR6 inh: -5.0; APJ antagonist: 9.7; EBI2 block: -14.0

How did Cc1cccc(C)c1NC(=O)C(c1ccc(C#N)cc1)n1c(=O)c(-c2ccccc2)nc2ccccc21 (centres undefined) do in these assays?
m5-HT2A agonist: 0.3; EBI2 block: 17.8

How did COc1cccc(C2=CC(=O)C[C@H](c3ccc(Cl)cc3)C2)c1OC do in these assays?
CCR6 antag: 14.0; APJ ag: -5.1; m5-HT2A agonist: 1.3; CXCR6 inh: 10.4; APJ antagonist: -4.5; EBI2 block: 62.1*; EBI2 conf: 41.3; EBI2 ag: 0.0; bGal cs: 11.6

What do the screens show for `COc1ccc(OCCN2CCC(C(=O)NC(c3ccc(F)cc3)c3ccc4ccccc4n3)CC2)cc1` (centres undefined)?
m5-HT2A agonist: -4.1; CXCR6 inh: 10.4; EBI2 block: 52.9*; EBI2 conf: 35.5; EBI2 ag: -0.1; bGal cs: 4.2

Results for CC(=O)c1nn(-c2ccc(Cl)cc2)cc1C(=O)c1ccc(C)cc1 ?
CCR6 antag: 2.3; APJ ag: 0.0; m5-HT2A agonist: -2.1; CXCR6 inh: 9.1; APJ antagonist: 14.3; EBI2 block: 87.7*; EBI2 conf: 51.4*; EBI2 ag: 0.7; bGal cs: 9.4

What do the screens show for `COc1ccc2c(c1)c(=O)oc1cc(OCC(=O)NC3CCCCC3)ccc12`?
CCR6 antag: 11.8; APJ ag: 1.1; m5-HT2A agonist: 7.2; CXCR6 inh: -4.3; APJ antagonist: -4.8; EBI2 block: 34.9

Results for CC1CCCCC1NC(=O)/C(C#N)=C/c1ccc(F)c(F)c1 (centres undefined) ?
CCR6 antag: 1.6; APJ ag: 0.9; m5-HT2A agonist: 3.3; CXCR6 inh: 3.4; APJ antagonist: 10.0; EBI2 block: -10.9

How did C[C@@H](O)CC(=O)O do in these assays?
CCR6 antag: 3.5; APJ ag: -2.5; m5-HT2A agonist: -3.4; CXCR6 inh: -2.1; APJ antagonist: 2.8; EBI2 block: 5.0

Results for Cc1ccc(C2NC(=O)c3sc(=S)n(-c4ccccc4)c3N2)cc1 (centres undefined) ?
CCR6 antag: 0.1; APJ ag: -3.1; m5-HT2A agonist: 3.9; CXCR6 inh: -7.5; APJ antagonist: -0.2; EBI2 block: 7.8
